# rCAG RNA binder: binders of r(CAG) RNA repeats, primary screen, biochemical, fluorescence; r(CAG) RNA repeat, TO-PRO-1 dye displacement fluorescence; inhibition, % at 3 µM; actives 1.3% (n = 370,000); AID 651821, 2012;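 active = inhibition above the plate cutoff, the mean of all test compounds on that plate plus 3 SD, cut at about 35% in these data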;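 note: 0% = DMSO alone and 100% = 100 µM mitoxantrone as full dye displacement; higher means more dye released from RNA so lower well fluorescence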
# NadD block: inhibitors of S. aureus NadD, primary screen, biochemical, colorimetric, uHTS; purified NadD enzyme, colorimetric absorbance read-out; inhibition, % at 20 µM; actives 0.78% (n = 360,000); AID 602399, 2012; in the data active = inhibition above about 26%
# core dimer inh: inhibitors of HCV core protein dimerization, primary screen, biochemical, TR-FRET, high-throughput | TR-FRET GST/Flag-core106 dimerization, 1536-well | inhibition, % at 5 µM | actives 0.33% (n = 300,000);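 active = inhibition above the mean of all tested compounds plus 3 SD, set per screening campaign, cut at about 45% in these data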
#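 Assay system: Tagged HCV core106 pair (GST and Flag) | Buffer or medium: KF-containing HEPES buffer, pH 7.45, DTT, CHAPS, BSA | Also added: Eu donor and XL665 acceptor anti-tag antibodies | Dosing: One concentration, 5 µM, in 0.5% DMSO | Timing: 4 h at 22.5 °C | Technique: TR-FRET 671 and 617 nm emission | Repeats: Singlicate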
# ABHD5-PLIN5 inh: ABHD5-PLIN5 interaction inhibitors, primary screen, cell lysate, split luciferase complementation, luminescence. Split G. princeps luciferase complementation, 4 h. inhibition, % at 4 µM. actives 0.78% (n = 360,000). AID 602281, 2012;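 active = inhibition above the mean inhibition across every tested compound plus 3 SD, cut at about 22% in these data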;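 note: 0% = DMSO only wells and the 100% control is not disclosed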
# Target sequence (Q00G26 whole entry, looked up): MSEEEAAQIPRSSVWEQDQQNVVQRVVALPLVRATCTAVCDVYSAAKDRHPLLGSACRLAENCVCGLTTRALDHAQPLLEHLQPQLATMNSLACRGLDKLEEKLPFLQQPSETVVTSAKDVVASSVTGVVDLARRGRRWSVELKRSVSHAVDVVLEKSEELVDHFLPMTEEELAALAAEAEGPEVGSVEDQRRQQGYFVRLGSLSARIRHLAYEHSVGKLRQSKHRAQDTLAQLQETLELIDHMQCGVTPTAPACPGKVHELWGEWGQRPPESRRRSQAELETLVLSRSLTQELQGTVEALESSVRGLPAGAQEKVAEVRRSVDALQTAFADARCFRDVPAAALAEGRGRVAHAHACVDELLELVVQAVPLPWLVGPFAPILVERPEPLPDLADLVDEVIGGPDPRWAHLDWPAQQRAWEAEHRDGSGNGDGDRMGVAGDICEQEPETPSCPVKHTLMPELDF
# Target sequence (Q8WTS1 whole entry, looked up): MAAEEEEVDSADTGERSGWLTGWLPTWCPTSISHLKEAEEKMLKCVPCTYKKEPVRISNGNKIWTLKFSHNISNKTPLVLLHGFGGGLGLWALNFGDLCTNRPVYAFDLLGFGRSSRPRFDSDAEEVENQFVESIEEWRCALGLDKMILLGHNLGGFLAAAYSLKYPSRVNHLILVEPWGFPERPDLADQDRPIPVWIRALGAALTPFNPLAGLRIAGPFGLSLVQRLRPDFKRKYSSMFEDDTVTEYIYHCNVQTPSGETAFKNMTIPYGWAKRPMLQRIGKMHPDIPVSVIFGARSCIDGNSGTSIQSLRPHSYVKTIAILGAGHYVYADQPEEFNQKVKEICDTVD
# rCAG bind conf: small molecules binding CAG repeat RNA – biochemical, fluorescence, confirmation | inhibition, % at 3 µM | actives 70% (n = 4,300) | r(CAG) RNA repeat, TO-PRO-1 dye displacement fluorescence | shares compounds with rCAG RNA binder;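 active = inhibition above a per-plate cutoff, the mean inhibition of sample wells plus 3 SD, cut at about 35% in these data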;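 note: loss of TO-PRO-1 fluorescence as compound displaces dye from 1x1 AA loop RNA; 0% = DMSO only wells and 100% = 100 µM mitoxantrone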
# dCAG dye counter: displacement of TO-PRO-1 from CAG DNA duplex, counter-screen for rCAG RNA repeat binder project, biochemical, fluorescence, TO-PRO-1 dye, d(CAG) DNA oligo | AID 652068, 2013 | actives 94% (n = 4,300) | d(CAG) DNA oligo TO-PRO-1 dye displacement | shares compounds with rCAG RNA binder | inhibition, % at 3 µM;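 active = inhibition above its plate's cutoff, the mean test-well inhibition plus 3 SD, cut at about 4.8% in these data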;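 note: 0% = DNA dye mix with DMSO and 100% = 100 µM mitoxantrone; hits displace the dye from DNA and so lower well fluorescence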
# dCAG dye DR: inhibitors of DNA CAG/GTC TO-PRO-1 complex, dose response, counter-screen for rCAG RNA repeat binder project, biochemical, fluorescence, TO-PRO-1 dye. AID 686960, 2013. shares compounds with rCAG RNA binder. IC50, µM. DNA CAG/GTC duplex TO-PRO-1 dye displacement fluorescence. actives 20% (n = 250); in the data active = IC50 below about 10 µM
# * = called active by the depositor; x = no result given. Most compounds without a hit are left out; they make up all but 2.6% or so of the library.
SMILES,rCAG RNA binder,NadD block,core dimer inh,ABHD5-PLIN5 inh,rCAG bind conf,dCAG dye counter,others
CC(C)(C)OC(=O)[C@H]1[C@H](c2ccc([N+](=O)[O-])cc2)C2(C(=O)c3ccccc3C2=O)C2c3ccccc3C=NN21 (some centres not stated),36*,17,15,-6,22,9.9*,
CCCCC(=O)NC(=S)Nc1cc(C(=O)O)ccc1OC,0,-9,-6,1,x,x,
CCOC(=O)c1c(CC(C)C)csc1NC(=O)c1ccccc1C(=O)O,47*,3,12,-1,45*,12*,
C[C@]1(CC/C(=C/CO)CO)[C@H](C=O)CC[C@@]23COC(=O)C2=CCC[C@@H]31,0,-6,x,3,x,x,
O=C(OCc1cn(Cc2ccccc2Cl)nn1)N1CCOCC1,3,x,x,x,x,x,
N#C/C(N=Nc1ccccc1O)=N\Nc1ccccc1O,57*,-4,-56,22,74*,29*,
O=C1C(Nc2ccc(O)cc2)=C/C(=N/S(=O)(=O)c2cccs2)c2ccccc21,24,-6,x,-4,x,x,
O=C(Cn1cc(COc2ccc(Cl)c(Cl)c2)nn1)NS(=O)(=O)c1ccccc1OC(F)(F)F,62*,-4,x,3,48*,16*,
CC(C)Cc1csc(NC(=O)c2ccc(F)cc2)c1C(=O)O,35*,-2,0,-8,19,2,
CCOC(=O)c1sc(NC(=O)c2ccccc2C(=O)O)c(C(=O)OCC)c1C,45*,-6,13,-3,35*,7.7*,
Cc1oc2c(c(C)nn2-c2ccccc2)c(=O)c1Cl,3,x,x,x,x,x,
CS(=O)(=O)c1ccc2c(c1)sc1nc(=O)c(/C=C3/C=CC(=O)C(O)=C3)c(N)n12,39*,3,-6,2,48*,18*,
COc1ccc(Cl)cc1NC(=S)NNC(=O)C1(C)CC1(Cl)Cl (configuration not stated),43*,5,10,3,25,5.5*,
CC(C)(C)S(=O)N1C[C@@H]2CC(=O)C(CCO)=C2[C@H]1CCO (some centres not stated),2,x,x,x,x,x,
Cc1nc(S/C(=C/c2ccc(-c3ccc(Cl)cc3)o2)C(=O)O)n[nH]1,11,14,-2,1,x,x,
O=C(/C=C/c1ccc(Cl)cc1)NC(=S)Nc1ccccc1C(=O)O,35*,-1,8,7,33,9.1*,
NC(=O)c1c(NC(=O)C2CC=CCC2C(=O)O)sc2c1CCCCC2 (configuration not stated),3,-2,-4,-30,x,x,
Oc1ccccc1N=N/C(=N/Nc1ccccc1O)c1ccccc1,19,5,-1,5,x,x,
COc1ccc(C(=O)O)cc1NC(=S)NC(=O)/C=C/c1ccc(C(C)C)cc1,57*,20,13,-1,75*,40*,
CCOC(=O)c1c(NC(=O)C2C3C=CC(C3)C2C(=O)O)sc2c1CCCC2 (configuration not stated),37*,8,8,-4,50*,11*,dCAG dye DR=>30
COC(=O)N1CCCCC1c1cc(C(=O)NCc2ccccc2)no1 (configuration not stated),1,-2,x,2,x,x,
COC1=C/C(=C/c2c(N)n3c(nc2=O)sc2cc(S(C)(=O)=O)ccc23)C=CC1=O,27,15,-11,9,x,x,
COC(=O)c1ccc(COc2cccn3c(N(C)C(=O)CCC4CCCC4)c(C)nc23)cc1,2,10,x,8,x,x,
CCOC(=O)c1c(NC(=O)c2c(C(=O)O)cccc2[N+](=O)[O-])sc2c1CCCC2,47*,3,6,-2,34,10.0*,
O=C(NCc1ccccc1)[C@H]1CCCN1,1,x,x,x,x,x,
SMILES,rCAG RNA binder,NadD block,core dimer inh,ABHD5-PLIN5 inh,rCAG bind conf,dCAG dye counter,others
CCc1ccc(S(=O)(=O)/N=C2\C=C(Nc3cccc(C(=O)O)c3)C(=O)c3ccccc32)cc1,81*,19,2,-5,76*,37*,
O=C(OCCC12CC3CC(CC(C3)C1)C2)c1ccc(NCc2cc(O)ccc2O)cc1,36*,17,x,4,27,11*,
CC(C)OC(=O)c1c(NC(=O)C2CC=CCC2C(=O)O)sc2c1CCCCC2 (configuration not stated),56*,8,14,-3,68*,22*,
Cc1nc(S/C(=C/c2ccc(-c3cc(Cl)ccc3C)o2)C(=O)O)n[nH]1,51*,19,-2,-4,81*,44*,
COc1ccc2[nH]c(C(=O)O)c(NS(=O)(=O)c3ccc(F)cc3)c2c1,14,-4,6,-14,x,x,
Cc1ccc(S(=O)(=O)Nc2c(C(=O)O)[nH]c3ccccc23)c(C)c1,58*,-2,6,-1,30,7.3*,
CCc1ccc(-c2nc(SCC(=O)c3c(N)n(C4CC4)c(=O)[nH]c3=O)n[nH]2)cc1,8,4,x,2,x,x,
O=C(OCC12CC3CC(CC(C3)C1)C2)c1ccc(NCc2cc(O)ccc2O)cc1,26,12,x,-6,x,x,
CCOC(=O)c1c(NC(=O)C2C3C=CC(C3)C2C(=O)O)sc2c1CCC(C)C2 (configuration not stated),34,5,13,-3,x,x,
CCC(CC)C(=O)N(C)c1c(C)nc2c(OCC3CCCCC3)cccn12,-2,4,x,-5,x,x,
CCOC(=O)c1c(NC(=O)c2ccccc2C(=O)O)sc2c1CCC2,47*,-6,-9,-12,29,7.3*,
CC1=C(C(=O)N2CCCCCC2)CC(CC(=O)NCCN2CCOCC2)C(=O)N1CCCN1CCCC1=O (configuration not stated),1,9,x,1,x,x,
O=[N+]([O-])c1ccc2cc[nH]c2c1,1,4,x,-32,x,x,
CCOC(=O)c1c(CC(C)C)csc1NC(C)=O,-5,-2,-4,-13,x,x,
O=C(Cn1cc(COc2ccccc2C(F)(F)F)nn1)c1ccc(O)cc1,5,-1,x,0,x,x,
NC(=O)c1ccccc1NC(=O)/C=C/c1ccc(Cl)cc1,3,-3,2,1,x,x,
COc1ccc2[nH]c(C(=O)O)c(NS(=O)(=O)c3ccc(C)c(C)c3)c2c1,44*,-1,4,-1,24,5.9*,
